# This is a sample that favours compounds with a hit; in the whole collection about 1.2% have one here.
# CAL PDZ FP-1: untagged CAL PDZ binding inhibitors, primary screen, biochemical, fluorescence polarization, HTS; 300,000 tested, 0.92% active; inhibition, % at 24.9 µM; purified CAL PDZ, TMR-peptide fluorescence polarization, 1 h; AID 602252, 2012; Golgi-associated PDZ and coiled-coil motif-containing protein (Homo sapiens), Q9HD26;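 active means mean inhibition of at least 30% with at least half of replicates also reaching 30%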;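 further: 0% = DMSO neutral control and 100% = excess unlabeled competitor peptide PRC23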
# CAL PDZ FP-2: CAL PDZ peptide-binding inhibitors, primary screen, biochemical, fluorescence polarization, Cer-tagged CAL PDZ, HTS; AID 504414, 2011; Golgi-associated PDZ and coiled-coil motif-containing protein (Homo sapiens), Q9HD26; purified CAL PDZ, TMR-peptide fluorescence polarization, 1 h; inhibition, % at 20 µM; 330,000 tested, 0.02% active;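 active means highest replicate inhibition of at least 40%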;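 further: plate controls were DMSO neutral control wells for no effect and unlabeled competitor peptide control wells for full effect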
#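 Material – purified CerCALP PDZ construct · Detection – FP readout, S and P plane fluorescence · Measure – percent inhibition from loss of millipolarization · Controls – unlabelled peptide for full inhibition, DMSO wells as neutral · Probe or stimulus – TMR-labelled reporter peptide T*-PRC34 bound in PDZ groove · Times – 1 h at RT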
# ARNT TACC3 PPI: disruptors of ARNT/TACC3 protein interaction, primary screen, biochemical, AlphaScreen, single concentration; Transforming acidic coiled-coil-containing protein 3 (Homo sapiens), Q9Y6A5; AlphaScreen His-ARNT PAS-B/GST-TACC3 binding, luminescence; TACC3 fragment carries E629A point mutation; inhibition, % at 9.99 µM; 390,000 tested, 0.66% active;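 active means mean inhibition of replicates at least 50% and at least half of replicates each reaching 50%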;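 further: 0% = complete ARNT plus TACC3 wells and 100% = ARNT alone without TACC3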
# Numbers without * were called inactive; x = not tested or not shown; + = active, no number.
SMILES,CAL PDZ FP-1,CAL PDZ FP-2,ARNT TACC3 PPI
Nc1ccc(N=Nc2ccccc2)c2ccccc12,0,-1,10
CN1CCN(Cc2cc(Cl)c3cccnc3c2OC(=O)c2cccs2)CC1,-1,-2,x
C[C@H](CO)N1C[C@H](C)[C@H](CN(C)Cc2ccncc2)Oc2ccc(NC(=O)Nc3cccc4ccccc34)cc2C1=O,x,x,15
CCN1CCN(c2cc(N3CCN(C(=O)c4ccco4)CC3)c3c4c(onc24)-c2ccccc2C3=O)CC1,-13,-3,43
CCOC(=O)c1ccc(NC(=S)Nc2cccc(C)n2)cc1,x,0,-7
C=CCNC(=O)C(=O)NCC1CCCN1CC (stereo not given),-4,-1,1
Cc1ccc(S(=O)(=O)c2nc(Nc3ccccc3C#N)sc2Cl)cc1,0,-1,1
O=C(C[C@H]1CC[C@@H]2NC[C@@H](O)COC[C@H]2O1)Nc1ccccc1,x,x,3
C[C@@H]1CCCCO[C@@H](CN(C)C(=O)Nc2ccc3c(c2)OCO3)[C@H](C)CN([C@@H](C)CO)C(=O)c2cc(NC(=O)c3ccccc3)ccc2O1,x,x,23
O=S1(=O)N=C(N2CCOCC2)c2ccccc21,0,0,26
CC(C)NC(=O)Nc1ccc2c(c1)C(=O)N([C@H](C)CO)C[C@@H](C)[C@@H](CN(C)C(=O)Nc1ccc(C(F)(F)F)cc1)OCCCC[C@@H](C)O2,x,x,-6
C[C@H]1CCCCO[C@H](CN(C)C(=O)Nc2cccc3ccccc23)[C@@H](C)CN([C@@H](C)CO)C(=O)c2cc(NS(=O)(=O)c3cn(C)cn3)ccc2O1,x,x,6
COc1ccc(CC(=O)N/N=C(\C)CC(=O)Nc2ccc3c(c2)OCCO3)cc1OC,44*,-3,6
COc1ccc(CNC(=O)C[C@@H]2C[C@H]3c4cc(NS(=O)(=O)c5ccc(F)cc5)ccc4O[C@H]3[C@H](CO)O2)cc1,x,x,-3
O=C1CS/C(=N\N=C\c2ccco2)N1c1ccccc1,5,0,2
Oc1c(Br)cc(Br)cc1CNc1cccc2cccnc12,x,1,113*
COc1ccc(NS(=O)(=O)c2cc(NC(=O)Cc3n[nH]c(=O)c4ccccc34)ccc2OC)cc1,51*,-3,-1
N#C/C(=C/c1cn[nH]c1-c1ccc(Br)cc1)C(=O)O,33*,-2,0
CC(Sc1nncs1)C(=O)Nc1ccc2c(c1)OCO2 (stereo not given),-3,-1,-31
C=CCNc1nc2c3ccccc3n(C(C)=O)c2s1,11,-2,+
Cc1noc(C)c1NC(=O)N(C)C[C@@H]1OCCCC[C@H](C)Oc2ccc(NC(=O)NC(C)C)cc2C(=O)N([C@@H](C)CO)C[C@@H]1C,x,x,5
COc1cccc(S(=O)(=O)Nc2ccc3c(c2)OC[C@H](C)N(C(=O)Cc2cccnc2)C[C@@H](C)[C@@H](OC)CN(C)C3=O)c1,x,x,-12
O=C(Nc1nnc(-c2ccccn2)o1)c1cccc(Br)c1,-3,1,29
COc1ccc(NC(=O)CN(C)C(=O)Cc2n[nH]c(=O)c3ccccc23)cc1,31*,-1,-1
CCNC(=S)NNC(=O)c1ccncc1,68*,0,1
SMILES,CAL PDZ FP-1,CAL PDZ FP-2,ARNT TACC3 PPI
Cc1cccc(S(=O)(=O)N2C[C@H]3[C@@H](c4ccccc42)[C@@H](CO)N3Cc2cccnc2)c1,x,x,-4
O=C(C[C@H]1C[C@@H]2c3cc(NC(=O)C4CCOCC4)ccc3O[C@@H]2[C@@H](CO)O1)NCc1ccc2c(c1)OCO2,x,x,-4
COCC(=O)Nc1ccc2c(c1)C(=O)N(C)C[C@@H](OC)[C@@H](C)CN(C(=O)NC(C)C)[C@H](C)CO2,x,x,-1
NC(=O)NC(=O)CC1S/C(=N/N=C2\CSC(=O)N2)NC1=O (stereo not given),0,-1,53*
COc1ccc(OC)c(NC(=O)CC2SC(=N)N(c3ccccc3)C2=O)c1 (stereo not given),+,0,-1
C/C=C/c1ccc([C@H]2[C@H]3CN(CCC(F)(F)F)CCCCN3[C@H]2CO)cc1,x,x,-1
CCCCC(=O)NC(=S)NNC(=O)c1ccc(OC)cc1,3,1,54*
CO[C@@H]1CN(C)C(=O)c2ccc(NC(=O)Nc3c(C)noc3C)cc2OC[C@@H](C)NC[C@@H]1C,x,x,4
Cc1c(NC(=O)c2ccc(-c3ccccc3)cc2)cccc1C(=O)O,-5,0,-8
Cc1cc(C(=O)Nc2cccc3c2O[C@H](CN(C)Cc2ccncc2)[C@@H](C)CN([C@H](C)CO)C3=O)n(C)n1,x,x,-1
CCC(=O)N1C[C@H](O)COC[C@@H]2O[C@@H](CC(=O)N3CCCCC3)CC[C@H]21,x,x,6
CCc1cccc(NC(=O)CCNS(=O)(=O)c2ccc3[nH]c(=O)oc3c2)c1,40*,-1,1
CNC[C@@H]1Oc2ccc(NC(=O)NC3CCCCC3)cc2C(=O)N([C@@H](C)CO)C[C@@H]1C,x,x,-8
Cc1ccc(-c2nn(C)c(=O)c3ccccc23)cc1CN1CCCCC1,47*,-1,9

# Compound activity deposited in PubChem BioAssay by Broad Institute.
